Results on two compounds are retold here after ChEMBL document CHEMBL6071141, “In vitro and in vivo evaluation of Bombesin-MMAE conjugates for targeted tumour therapy” (Eur J Med Chem, 2024).

Data set [1] has as its target T1, Gastrin-releasing peptide receptor (Homo sapiens, UniProt P30550). Kind of data set: Displacement of 125 I- [Tyr4] from bombesin receptor 2 in human PC-3 cells assessed as inhibition by radioligand displacement assay. Format: cell-based. In short, it runs like this:
(§1)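 Competition binding on membrane preparations from PC-3 or MDA-MB-231 cells against ¹²⁵I-[Tyr⁴]-bombesin, with conjugates at 10 μM–10 pM. IC50 was taken as the concentration giving 50 % inhibition of tracer binding.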

Data set [2] can be described thus: Cytotoxicity against human PC-3 cells assessed as inhibition of cell growth incubated for 72 hrs and followed by treated with compound continued incubation for further 72 hrs (double treatment) after retreatment of compound by CellTiter 96 aqueous assay. Format: toxicity, cell-based. In short, it runs like this: (§2)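 PC-3 or MDA-MB-231 cells were treated the day after seeding with serial dilutions, from 2000 nM for conjugates and 100 nM for MMAE, for 72 h. Then the assay was stopped, or run 72 h more after a medium change (single) or re-treatment (double). Controls got 0.05 % DMSO. Read-out was MTS absorbance at 490 nm after 90 min. IC50 by non-linear regression; ≥2 experiments, triplicates.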

Data set [3] can be described thus: Toxicity in mouse xenografted with human PC-3 cells assessed as effect on liver 0.5 mg/kg, ip administered upto 23 days. To be noted: in vivo, 552 h.
In data set [4] the target is T1, Gastrin-releasing peptide receptor. Kind of data set: Displacement of 125 I- [Tyr4] from bombesin receptor 2 in human MDA-MB-231 cells assessed as inhibition by radioligand displacement assay. The format is cell-based. In short, it runs like this: as §1
The nature of data set [5]: Cytotoxicity against human MDA-MB-231 cells assessed as inhibition of cell growth incubated with compound for 72 hrs followed by further incubated for 72 hrs (single treatment) by CellTiter 96 aqueous assay. The format is toxicity, cell-based. In short, it runs like this:
as §2

Data set [6] in a line: Toxicity in mouse xenografted with human PC-3 cells assessed as change in body weight at 0.2 mg/kg, ip administered upto 23 days. Format: organism-based. Particulars: in vivo, 0.5 mg/kg, 552 h, in the assay text read “0.5 mg/kg” for “0.2 mg/kg”. In short, it runs like this:
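Chronic dosing in mice bearing PC-3 xenografts. Free MMAE at 0.2 mg/kg (conjugates at 0.5 mg/kg MMAE-content), i.p. in 5 % DMSO in water on days 8, 11, 16 and 23 after inoculation. Seven per group; solvent controls. Body weight measured at the start and at periodic intervals.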

Data set [7] has as its system PC-3. Kind of data set: Antitumor activity against human PC-3 cells xenografted in mouse assessed as inhibition in tumour growth at 0.5 mg/kg, ip administered upto 23 days. Format: functional, organism-based. To be noted: time <= 23.0 day. The method, boiled down: (§3)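 Chronic study in mice bearing subcutaneous PC-3 tumours. Dosing began 8 days after cell inoculation, at a mean tumour volume of 93 mm³. Seven per group, randomized. Four i.p. doses (0.1 mL) on days 8, 11, 16 and 23 of 0.5 mg/kg MMAE-content, in 5 % DMSO in water for injection; controls got solvent. Tumour volume by calliper, V = ab²×π/6.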

Data set [8] can be described thus: Cytotoxicity against human PC-3 cells assessed as inhibition of cell growth incubated for 72 hrs by CellTiter 96 aqueous assay. Format: toxicity, cell-based. In short, it runs like this: as §2
Data set [9] is described as follows: Cytotoxicity against human MDA-MB-231 cells assessed as inhibition of cell growth incubated for 72 hrs and followed by treated with compound continued incubation for further 72 hrs (double treatment) after retreatment of compound by CellTiter 96 aqueous assay. Format: toxicity, cell-based. In short, it runs like this:
as §2

Data set [10] concerns PC-3. Kind of data set: Antitumor activity against human PC-3 cells xenografted in mouse assessed as reduction in tumour size at 0.5 mg/kg, ip administered upto 23 days relative to control. Format: functional. Set-up: scale not given: the % may be the effect or the level left. Particulars: time <= 23 day. In short, it runs like this:
as §3

Data set [11] has as its system PC-3. Nature of the data set: Antitumor activity against human PC-3 cells xenografted in mouse assessed as reduction in tumour weight at 0.5 mg/kg, ip administered upto 23 days relative to control. Set-up: scale not given: the % may be the effect or the level left. Particulars: time <= 23 day. Format: functional.
The nature of data set [12]: Cytotoxicity against human cells MDA-MB-231 assessed as inhibition of cell growth incubated for 72 hrs by CellTiter 96 aqueous assay. Format: toxicity, cell-based. To be noted: MDA-MB-231 cells. In short, it runs like this:
as §2

A short description of data set [13]: Toxicity in mouse xenografted with human PC-3 cells assessed as body weight loss at 1 mg/kg, ip administered relative to control. The format is organism-based. To be noted: in vivo, 2 mg/kg, in the assay text read “2 mg/kg” for “1 mg/kg”. The method, boiled down:
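Toxicity in mice bearing subcutaneous PC-3 tumours after a single i.p. dose 9 days post-inoculation. Free drug at 1 mg/kg, conjugates at 2 mg/kg MMAE-content, in 5 % DMSO in water; solvent controls; eight per group. Body weight followed periodically. Endpoint at 20 % weight loss; behaviour (activity, coat, stool, paleness) also scored.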

A short description of data set [14]: Biodistribution in mouse xenografted with human PC-3 cells assessed as tumour environment incubated for 24 hrs by LC-HRMS. The format is ADME, organism-based, Neoplasm. To be noted: in vivo. In short, it runs like this:
(§4)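 Mice bearing PC-3 xenografts received a single 2 mg/kg i.p. dose. Blood, tumour, liver, kidneys, heart, lungs and pancreas were collected at 1, 6 and 24 h and pooled per group. Tissues were homogenised in water (1:2 w/v) and centrifuged. Released MMAE was measured by LC-HRMS and expressed as %ID/g (n = 3).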

The subject of data set [15] is PC-3. Nature of the data set: Antitumor activity against human PC-3 cells xenografted with mouse assessed as median survival days at 2 mg/kg, ip (reference value: 33 days).
Data set [16] is described as follows: Cytotoxicity against human PC-3 cells assessed as inhibition of cell growth incubated with compound for 72 hrs followed by further incubated for 72 hrs (single treatment) by CellTiter 96 aqueous assay. The format is toxicity, cell-based. In short, it runs like this:
as §2

Data set [17] relates to PC-3. Kind of data set: Antitumor activity against human PC-3 cells xenografted in mouse assessed as reduction in tumour volume relative to control. Format: functional. Set-up: scale not given: the % may be the effect or the level left. In short, it runs like this: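 Acute study in mice bearing subcutaneous PC-3 tumours. Single i.p. dose (0.1 mL) 9 days after inoculation, at a mean tumour volume of 62 mm³. Eight per group, randomized. Conjugates at 2 mg/kg MMAE-content, free MMAE at 1 mg/kg, in 5 % DMSO in water; solvent controls. Calliper volume V = ab²×π/6. Sacrifice at 20 % weight loss or 2000 mm³.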

Data set [18] is described as follows: Drug uptake in mouse liver at ip administration xenografted with human PC-3 cells measured upto 24 hrs by LC-HRMS. The format is ADME, organism-based. To be noted: in vivo. The method, boiled down: as §4
Data set [19] can be described thus: Drug uptake in mouse lungs at ip administration xenografted with human PC-3 cells measured upto 24 hrs by LC-HRMS. The format is ADME, organism-based, Lung. To be noted: in vivo. In short, it runs like this:
as §4

A short description of data set [20]: Drug uptake in mouse blood at ip administration xenografted with human PC-3 cells measured upto 24 hrs by LC-HRMS. Particulars: in vivo. The format is ADME, organism-based. In short, it runs like this:
as §4

The nature of data set [21]: Drug uptake in mouse heart at ip administration xenografted with human PC-3 cells measured upto 24 hrs by LC-HRMS. To be noted: in vivo. Format: ADME, organism-based. The method, boiled down: as §4
Data set [22] in a line: Drug uptake in mouse pancreas at ip administration xenografted with human PC-3 cells measured upto 24 hrs by LC-HRMS. Format: ADME, organism-based. To be noted: in vivo. In short, it runs like this:
as §4

Data set [23] is described as follows: Drug uptake in mouse kidney at ip administration xenografted with human PC-3 cells measured upto 24 hrs by LC-HRMS. Format: ADME, organism-based. Particulars: in vivo. In short, it runs like this:
as §4

pIC50: −log10 of the molar value. The source made the active and inactive calls. The calls are words filed in the database; no cut-off is given here. Numbered stars: 1 amine (or outer) side, 2 acyl side, 3 side chain; on linkers, the order of the positions; unused ones are H or OH. Bridge positions count the residues as written; N and C are the ends. Square brackets hold non-standard residues; d marks the D form. Peptide text beside a SMILES is read from it. I, II: the chains in the order shown. * marks the point of attachment. Hexanoyl(6-succinimido-3yl) = O=C1CC([*:1])C(=O)N1CCCCCC(=O)[*:2]; Dolaproine = CO[C@@H]([C@@H]1CCCN1)[C@@H](C)C(=O)O; X2 = O=C([C@H](CC1=CSC2C=CC=CC12)N[*:1])[*:2]; Dil = CC[C@H](C)[C@H](NC)[C@@H](CC(=O)O)OC; PABC = O=C(OCc1ccc(N[*:1])cc1)[*:2]; X3 = C[C@@H](N*)[C@@H](O)c1ccccc1; Cit = NC(=O)NCCC[C@H](N)C(=O)O; PEG4 = NCCOCCOCCOCCOCCC(=O)O; NMeV = CN[C@H](C(=O)O)C(C)C; Nle = CCCC[C@H](N)C(=O)O

T1 sequence (P30550 whole entry): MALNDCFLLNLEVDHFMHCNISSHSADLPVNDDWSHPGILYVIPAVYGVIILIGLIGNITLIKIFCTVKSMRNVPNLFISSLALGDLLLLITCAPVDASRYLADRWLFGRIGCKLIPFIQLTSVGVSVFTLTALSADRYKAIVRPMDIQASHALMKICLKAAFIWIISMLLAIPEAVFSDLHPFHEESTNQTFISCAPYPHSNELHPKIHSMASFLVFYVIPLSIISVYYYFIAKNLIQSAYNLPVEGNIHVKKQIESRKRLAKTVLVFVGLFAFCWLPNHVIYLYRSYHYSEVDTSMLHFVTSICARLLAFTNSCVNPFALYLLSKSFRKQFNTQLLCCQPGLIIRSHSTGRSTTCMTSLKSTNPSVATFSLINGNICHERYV

Regarding `CC[C@H](C)[C@@H]([C@@H](CC(=O)N1CCC[C@H]1[C@H](OC)[C@@H](C)C(=O)N[C@H](C)[C@@H](O)c1ccccc1)OC)N(C)C(=O)[C@@H](NC(=O)[C@H](C(C)C)N(C)C(=O)OCc1ccc(NC(=O)[C@H](CCCNC(N)=O)NC(=O)[C@@H](NC(=O)[C@H](CCC(=O)O)NC(=O)CCCCCN2C(=O)CC(SC[C@H](NC(C)=O)C(=O)NCCOCCOCCOCCOCCC(=O)N[C@H](Cc3ccccc3)C(=O)N[C@@H](CCC(N)=O)C(=O)N[C@@H](CC3=CSC4C=CC=CC34)C(=O)N[C@@H](C)C(=O)N[C@H](C(=O)NCC(=O)N[C@@H](Cc3c[nH]cn3)C(=O)N[C@@H](CC(C)C)[C@@H](O)CC(=O)N[C@@H](CC(C)C)C(N)=O)C(C)C)C2=O)C(C)C)cc1)C(C)C` (stereo partly specified), the pIC50 was 7.24 in data set [1] and 7.15 in data set [4]. In addition, the IC50 at 144 h was 4 nM in data set [2], 41 nM in data set [5], 39.9 nM in data set [9] and 6 nM in [16]. The Activity entry in data set [3] is given as “Non-Toxic”; in [6] it was “Toxic”; in the data set with PC-3 [10], 48%; in the data set with PC-3 [11], 26%; in data set [13] it was below 20%; in the data set with PC-3 [17], 34.2%. Besides, the result with PC-3 [7] was Active. Moreover, the figures for the IC50 at 72 h in [8] and in [12] were 29.3 nM and 299 nM, respectively. Besides, the Drug uptake entry in data set [14] is “Active”. Moreover, the Survival with PC-3 [15] was determined as 42 days.
For `CCCC[C@H](NC(=O)[C@H](CC(C)C)NC(=O)[C@H](Cc1c[nH]cn1)NC(=O)CNC(=O)[C@@H](NC(=O)[C@H](C)NC(=O)[C@H](CC1=CSC2C=CC=CC12)NC(=O)[C@H](CCC(N)=O)NC(=O)[C@H](CC(N)=O)NC(=O)CCOCCOCCOCCOCCNC(=O)[C@H](CSC1CC(=O)N(CCCCCC(=O)N[C@@H](CCC(=O)O)C(=O)N[C@H](C(=O)N[C@@H](CCCNC(N)=O)C(=O)Nc2ccc(COC(=O)N(C)[C@H](C(=O)N[C@H](C(=O)N(C)[C@@H]([C@@H](C)CC)[C@@H](CC(=O)N3CCC[C@H]3[C@H](OC)[C@@H](C)C(=O)N[C@H](C)[C@@H](O)c3ccccc3)OC)C(C)C)C(C)C)cc2)C(C)C)C1=O)NC(C)=O)C(C)C)C(N)=O` (stereo partly specified) (I: Ac-C[PEG4]NQ[X2]AVGHL[Nle]-NH2 / II: EV[Cit][PABC][NMeV]V[Dil][Dolaproine]-X3; linker I:1-II:N via Hexanoyl(6-succinimido-3yl)), the Drug uptake result in data set [18], in [19], in data set [20], in data set [21], in [22] and in data set [23] was “Not Active” in each case. Besides, the figures for the negative-log IC50 (pIC50) in data set [1] and in data set [4] were 7.03 and 6.97, respectively. For the same compound, the IC50 at 144 h in [2] was found to be 11.8 nM; in data set [5], 48.7 nM; in data set [9] it was 46.4 nM; in data set [16] it was 15.6 nM. Besides, the IC50 at 72 h amounted to 53.9 nM in data set [8] and 501 nM in data set [12].
